Compound activity as filed in PubChem.
TAG inh: reduces triacylglycerol accumulation in H9c2 cells; Nile Red lipid (TAG) fluorescence; cells loaded with 200 µM oleic acid; inhibition, % at 12.5 µM; 230,000 compounds, 0.66% hits; AID 651582;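 active means pattern-corrected inhibition of lipid staining of at least 50% with the nuclear-stain viability signal not falling by more than 50%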;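 further: 0% = DMSO wells and 100% = triacsin C control wells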
MT1-MMP act inh: inhibitors of human MT1-MMP activation; HT1080 RFP-PRO-GFP cells, GFP/RFP ratio fluorescence, overnight; percent of plate control window, DMSO zero; 360,000 compounds, 0.061% hits; GFP/RFP ratio change, % at 20 µM; P50281;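 active means GFP/RFP ratio change of at least 30% with cell ATP level not reduced by more than half and red fluorescence within 50% of control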
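Compound: 20 µM single dose, 1% DMSO / System: HT1080 RFP-PRO-GFP cells / Controls: DMSO and RFP-L50D-GFP cell wells / Read-out basis: GFP/RFP fluorescence ratio / Schedule: overnight compound exposure at 37 °C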
HGIII-sPLA2 inh: Blocks human group III sPLA2 activity; QFRET BODIPY PC-A2 liposome hydrolysis, fluorescence; inhibition, % at 12.2 µM; 370,000 compounds, 0.56% hits;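 active means inhibition above mean plus 3 SD of compounds lying within the high and low control bounds, cut at about 19% in these data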;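 further: 0% = median of test compound wells and 100% = no enzyme DMSO wells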
Target sequence (Q9NZ20 whole entry, looked up): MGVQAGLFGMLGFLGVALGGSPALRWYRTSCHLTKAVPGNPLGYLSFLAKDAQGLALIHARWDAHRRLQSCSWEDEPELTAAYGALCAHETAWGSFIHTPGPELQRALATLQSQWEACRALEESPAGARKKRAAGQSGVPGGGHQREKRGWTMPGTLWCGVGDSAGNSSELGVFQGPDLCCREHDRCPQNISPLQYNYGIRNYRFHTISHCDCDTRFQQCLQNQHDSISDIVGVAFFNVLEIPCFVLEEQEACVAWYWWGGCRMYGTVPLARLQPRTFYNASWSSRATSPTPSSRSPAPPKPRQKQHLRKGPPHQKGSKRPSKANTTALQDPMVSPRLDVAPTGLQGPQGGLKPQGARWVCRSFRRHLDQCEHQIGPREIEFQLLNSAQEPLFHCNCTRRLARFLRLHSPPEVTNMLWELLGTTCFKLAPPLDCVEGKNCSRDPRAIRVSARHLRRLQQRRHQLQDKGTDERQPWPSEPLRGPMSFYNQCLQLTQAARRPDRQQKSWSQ
Efflux pump inh: antifungal efflux pump inhibition, Nile Red retention | S. cerevisiae Candida pump triplex | inhibition, % at 10 µM | 330,000 compounds, 0.44% hits | AID 485275;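 active means plate passing quality check with inhibition over a set limit, or well fluorescence over plate mean plus 4 SD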;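 further: Nile Red retained in pooled yeast measured as flow cytometry median fluorescence; 0% = buffer negative control and 100% = Enniatin B positive control; higher means more Nile Red kept so more efflux inhibition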
Yeast cmpd fluor: compound fluorescence in yeast efflux pump counter-screen | shares compounds with Efflux pump inh | S. cerevisiae AD/pABC3, flow cytometry | fluorescence ratio to DMSO, % at 10 µM | 1,700 compounds, 4% hits | AID 588517;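 active means fluorescence ratio to DMSO above its plate's cutoff, the plate mean ratio plus 5 SD, cut at about 210% in these data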;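 further: unstained yeast with no Nile Red so the signal is compound autofluorescence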
CaMdr1 efflux inh: inhibitors of Candida albicans Mdr1 efflux pump; inhibition, % at 10 µM; shares compounds with Efflux pump inh; S. cerevisiae AD/CaMDR1, Nile Red efflux, flow cytometry; 1,700 compounds, 1% hits; in the data active means inhibition above about 26%;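 further: 0% = DMSO vehicle and 100% = reference inhibitor; higher means more Nile Red retained so more efflux inhibition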
CaCdr2 efflux inh: inhibitors of Candida albicans Cdr2 efflux pump; shares compounds with Efflux pump inh; S. cerevisiae AD/CaCDR2, Nile Red retention, flow cytometry; Nile Red retention ratio vs DMSO, % at 10 µM; 1,700 compounds, 4% hits; AID 588520; in the data active means Nile Red retention ratio vs DMSO above about 190%;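 further: higher ratio means more blocking of Cdr2 efflux of the dye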
Cdr1 pump inh: inhibitors of Candida albicans Cdr1 efflux pump | shares compounds with Efflux pump inh | S. cerevisiae AD/CaCDR1, Nile Red efflux, flow cytometry | inhibition, % at 10 µM | 1,700 compounds, 1% hits;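 active means inhibition above the screen-wide mean plus twice its standard deviation, cut at about 32% in these data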
Starred values were filed as active, the others as inactive; nt = no result given. Rows were chosen to be rich in hits. Some 1.3% of all compounds tested hit in one or more screens of this group.

SMILES	TAG inh	MT1-MMP act inh	HGIII-sPLA2 inh	Efflux pump inh	Yeast cmpd fluor	CaMdr1 efflux inh	CaCdr2 efflux inh	Cdr1 pump inh
CCN(CC(=O)Nc1cc(OC)ccc1OC)Cc1nc2ccccc2c(=O)[nH]1	17.4	-2.5	0.8	0.0	nt	nt	nt	nt
COc1ccc2c(c1)[C@H]1[C@H](CO2)[C@H](c2ccccc2)[C@]2(C)C(=O)Nc3ccc(C)cc3C(=O)N12	23.7	-15.0	8.0	-0.1	nt	nt	nt	nt
O=C(Nc1cccc(C(=O)N2CCCCC2)c1)C1CCCCC1	4.1	4.2	9.8	nt	nt	nt	nt	nt
CCN(Cc1nc2cc(Cl)ccc2c(=O)[nH]1)C(=O)c1cccc(OCc2c(C)noc2C)c1	7.5	4.3	10.1	1.6*	95.3	-0.3	86.7	0.1
CCc1nc2ccc(C(=O)NC(C)(C)C)cn2c1N(CC)Cc1cccc(Br)c1	1.3	-3.1	12.2	nt	nt	nt	nt	nt
COc1cc(/C=C2\SC(=S)N(NS(=O)(=O)c3ccc(C)cc3)C2=O)ccc1O	-17.8	-25.1	-17.9	0.0	116.8	0.1	109.4	0.0
O=C(O)CCCNC(=O)CCCNC(=O)C(c1ccccc1)c1ccccc1	nt	-0.1	13.2	-0.1	nt	nt	nt	nt
COc1ccc(C2CC(c3ccccc3C(F)(F)F)=NN2c2ccc(S(N)(=O)=O)cc2)cc1 (configuration not stated)	-6.6	-7.5	-9.8	55.6*	93.5	-0.2	113.8	-0.1
COc1ccc(C2=NOC(C(=O)NCc3cccs3)C2)cc1OC (configuration not stated)	nt	nt	1.9	-0.1	nt	nt	nt	nt
Cc1ccc(OCC(=O)NNC(=O)C(=O)NC(C)(C)C)cc1	22.4	2.7	7.5	0.0	nt	nt	nt	nt
O=c1[nH]c2cc([N+](=O)[O-])c(NCCO)c([N+](=O)[O-])c2[nH]1	nt	12.2	5.0	-0.1	nt	nt	nt	nt
c1ccc(C2=Nn3c(nnc3-c3ccncc3)SC2)cc1	-17.1	-22.0	-4.0	0.1	nt	nt	nt	nt
C=CCNC(=O)C1CC1(c1ccc(C)cc1)c1ccc(C)cc1 (configuration not stated)	-26.1	-3.1	4.3	0.5	nt	nt	nt	nt
Cc1ccc(-n2nc3c(=O)n(CC(=O)NCCc4ccccc4C)nc(C)c3c2C)cc1	nt	8.1	-0.5	4.2*	105.6	0.0	102.2	0.0
O=[N+]([O-])c1ccc(Nc2ccc(F)cc2)nc1	-8.3	4.5	11.4	0.1	nt	nt	nt	nt
Cc1ccc(CNC(=O)CCCn2nc(C)c3c(C)n(-c4ccccc4)nc3c2=O)cc1	nt	1.6	-1.4	0.0	111.1	0.0	108.1	0.1
c1cc2c(cc1C1CCCCC1)c1c3n2CCCNC3CCC1 (configuration not stated)	76.8*	-5.0	13.5	95.4*	99.7	-0.1	98.7	0.0
Cn1cc(Br)c(C(=O)Nc2sc3c(c2C(N)=O)CCC3)n1	7.5	7.8	-4.1	0.1	100.2	-0.2	93.0	-0.1
O=C(CCC(=O)N1CCOc2ccc(Cl)cc21)NCCCN1CCN(c2ccccc2F)CC1	-9.3	2.8	-3.5	-0.2	nt	nt	nt	nt
Cc1nnc(SCc2ccc([N+](=O)[O-])cc2)o1	nt	0.3	-2.8	1.0*	110.0	-0.2	106.0	-0.1
Cn1c(-c2ccccc2O)cc2ccccc21	-7.1	-7.0	-5.3	0.2*	99.7	-0.1	103.0	0.0
Cc1ccc(-n2nc3c(=O)n(CC(=O)NCc4ccccn4)nc(C)c3c2C)cc1	nt	4.9	7.3	0.1	nt	nt	nt	nt
C[C@@H](O[Si](c1ccccc1)(c1ccccc1)C(C)(C)C)[C@@H]1NC(=O)[C@@H]2C[C@]3(Br)c4ccccc4N(S(=O)(=O)c4ccccc4)[C@@H]3N2C1=O	nt	nt	-4.1	nt	nt	nt	nt	nt
COC(=O)[C@]12C[C@H](CC(=O)NCCCN3CCCC3=O)C(=O)N(Cc3ccco3)C1=C[C@H](C(C)C)O[C@@H]2C1CC1	nt	nt	1.3	nt	nt	nt	nt	nt
CCN(CC)C(=O)C1CCCN(c2ccccc2[N+](=O)[O-])C1 (configuration not stated)	14.6	5.0	3.4	0.0	nt	nt	nt	nt
SMILES	TAG inh	MT1-MMP act inh	HGIII-sPLA2 inh	Efflux pump inh	Yeast cmpd fluor	CaMdr1 efflux inh	CaCdr2 efflux inh	Cdr1 pump inh
CCCS(=O)(=O)NC(=O)C1(C)CCN(C(=O)c2cccc(OC(F)(F)F)c2)C1 (configuration not stated)	12.4	3.8	15.4	nt	nt	nt	nt	nt
Cc1cc(C)c2nc(NC(=O)CN3C(=O)NC4(CCCC4)C3=O)sc2c1	7.9	-5.5	-18.1	-0.1	nt	nt	nt	nt
COc1ccc(/C(N)=N/OC(=O)Oc2ccccc2)cc1OC	nt	0.1	1.7	5.8*	101.4	-0.2	95.6	-0.1
CCCCCc1cc(=O)oc2c(C(CCN3CCCC(C)C3)c3cc(OC)c(OC)c(OC)c3)c(OC)cc(OC)c12 (configuration not stated)	78.9	1.9	nt	0.8	nt	nt	nt	nt
COc1ccc(C(C)=NNC(=O)c2cccc(S(=O)(=O)N3CCCC3)c2)cc1	-1.3	1.3	-1.4	0.3	nt	nt	nt	nt
CC(C)N1CCCCC(NC(=O)c2ccc(F)cc2)C1=O (configuration not stated)	nt	nt	1.0	nt	nt	nt	nt	nt
C[n+]1ccccc1/C=C/c1ccc([N+](=O)[O-])cc1	nt	-3.4	8.8	1.4*	133.3	0.8	120.4	0.5
CC1CCN(C(=O)CNC(=O)c2cccc(OC(F)F)c2)CC1	3.6	-3.4	2.6	-0.1	nt	nt	nt	nt
O=C(N1CCc2ccccc2C1)n1cc(C(O)(c2ccccc2)c2ccccc2)nn1	nt	nt	-12.2	nt	nt	nt	nt	nt
Cc1cc2c([nH]c3ccccc32)c2c1OC(C)(C)C=C2	nt	1.2	-54.1	1.5*	95.5	0.1	104.2	0.2
O=C(NC(=S)N1CCN(Cc2ccc3c(c2)OCO3)CC1)c1ccc(Cl)cc1	nt	3.4	4.0	27.7*	103.4	-0.1	110.3	0.1
O=C(O)C1C2CCC(C2)C1C(=O)Nc1cccc([N+](=O)[O-])c1 (configuration not stated)	nt	0.5	5.0	0.0	nt	nt	nt	nt
COc1ccc(OC)c(NC(=O)CSc2nc3ccccc3c(=O)n2CCNC(C)=O)c1	nt	10.0	7.6	0.6*	101.1	-0.2	98.1	-0.1
Cc1ccccc1CN1CCC(n2nccc2NC(=O)CCCc2ccccc2)CC1	nt	-2.2	-7.9	1.5*	87.6	-0.2	93.2	-0.5
S=C(NCC1CCCO1)N1CCc2ccccc2C1 (configuration not stated)	nt	-0.7	18.8	0.1	95.0	-0.2	89.3	-0.1
c1ccc(C[C@H]2CN=C(Nc3ccccc3)N2CCC2CCCC2)cc1	9.4	0.5	10.0	-0.1	nt	nt	nt	nt
Clc1ccccc1Cn1nc(-c2ccccc2)nc1-c1ccccc1	nt	-2.7	-6.8	-0.2	nt	nt	nt	nt
CCCCNC(=O)N1CCC(c2nc3ccc(Cl)cc3[nH]2)CC1	nt	nt	4.0	nt	nt	nt	nt	nt
Cn1c(=O)c(C#N)c(-c2ccc(F)cc2)c2cc(C(=O)c3cc(Cl)cc(Cl)c3O)cnc21	14.1	7.5	-0.3	0.3*	92.1	-0.3	105.7	-0.1
O=C(COC(=O)Cn1cnc2ccccc2c1=O)NNC(=O)c1ccc(Br)cc1	-0.5	6.2	-11.3	0.8*	105.0	-0.3	97.2	0.0
